The values below come from ChEMBL document CHEMBL1124770, “Synthesis and pharmacological evaluation of amino, azido, and nitrogen mustard analogues of 10-substituted cannabidiol and 11- or 12-substituted delta 8-tetrahydrocannabinol” (1990).

Common to all, as to assay type: functional
Experiment [1] has as its system Mus musculus. Put plainly: Tail-flick latency was determined at a concentration of 3 mg/kg. The essentials: (§1)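 Mice, drug suspended in ethanol/emulphor/saline (1:1:18) and given by tail-vein injection (0.1 mL/10 g). Antinociception measured as tail-flick latency (s). Vehicle and Δ9-THC positive controls run in each daily experiment. Data given as mean ± SEM. ANOVA with Dunnett's t test against control, p < 0.05 (two-tailed).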
(In general: Hot-plate and tail-flick tests time the reaction to a heat stimulus.)

Experiment [2] relates to Mus musculus. Put plainly: Evaluated for catalepsy activity in mice and percentage immobility was determined at a concentration of 0 mg/Kg. The essentials: (§2)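 Mice, single tail-vein injection (0.1 mL/10 g) in ethanol/emulphor/saline (1:1:18). Catalepsy scored by ring test as % immobility, per previously reported methods. Vehicle and Δ9-THC positive-control groups run in each daily experiment. Mean ± SEM; ANOVA with Dunnett's t test versus control, p < 0.05 two-tailed.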

Experiment [3] concerns Mus musculus. Put plainly: Evaluated for hypothermic activity in mice at a dose of 3 mg/kg. The essentials:
(§3)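 Mice dosed by tail-vein injection (0.1 mL/10 g) in ethanol/emulphor/saline (1:1:18). Body temperature change (°C) measured by previously reported methods. Vehicle and Δ9-THC positive controls run each day. Mean ± SEM; ANOVA with Dunnett's t test versus control, p < 0.05 two-tailed.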

For experiment [4], the system named is Mus musculus. Put plainly: Tail-flick latency was determined at a concentration of 0 mg/Kg. The essentials: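 Antinociception in mice by tail-flick latency (s), per previously reported methods, after tail-vein injection (0.1 mL/10 g) in ethanol/emulphor/saline (1:1:18). Vehicle and Δ9-THC controls run daily. Mean ± SEM; ANOVA with Dunnett's t test, p < 0.05 two-tailed.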

Experiment [5] relates to Mus musculus. The experiment can be described thus: Evaluated for reduction in spontaneous locomotor activity in mice, at a dose of 0 mg/Kg. Summed up:
(§4)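 Tail-vein injection in mice (0.1 mL/10 g; ethanol/emulphor/saline 1:1:18). Spontaneous locomotor activity counted as counts/10 min, per previously reported methods. Daily vehicle and Δ9-THC positive controls. Mean ± SEM; ANOVA with Dunnett's t test, p < 0.05 two-tailed.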

Experiment [6] relates to Mus musculus. The experiment can be described thus: Evaluated for reduction in spontaneous locomotor activity in mice at a dose of 3 mg/Kg. The essentials: as §4
The subject of experiment [7] is Mus musculus. Put plainly: Evaluated for catalepsy activity in mice and percentage immobility was determined at a concentration of 3 mg/kg. Summed up:
as §2

The test system of experiment [8] is Mus musculus. Put plainly: Evaluated for hypothermic activity in mice at a dose of 0 mg/Kg. Summed up: as §3
The test system of experiment [9] is Mus musculus. Put plainly: Evaluated for hypothermic activity in mice at a dose of 150 mg/Kg administered intraventricularly. Summed up:
(§5)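 Intraventricular injection in mice, 5 μL volume, in ethanol/emulphor/saline (1:1:18) vehicle. Change in body temperature (°C) recorded by previously reported methods, with vehicle and Δ9-THC controls. Mean ± SEM; ANOVA with Dunnett's t test versus control, p < 0.05 two-tailed.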

Experiment [10] concerns Mus musculus. Put plainly: Evaluated for reduction in spontaneous locomotor activity in mice at a dose of 150 mg/Kg administered intraventricularly. The essentials: (§6)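 Mice given intraventricular injection of 5 μL in ethanol/emulphor/saline (1:1:18). Spontaneous locomotor activity recorded as counts/10 min by previously reported methods, alongside vehicle and Δ9-THC controls. Mean ± SEM; ANOVA with Dunnett's t test, p < 0.05 two-tailed.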

Experiment [11] concerns Mus musculus. The experiment can be described thus: Evaluated for hypothermic activity in mice at a dose of 100 mg/Kg administered intraventricularly. The essentials: as §5
The subject of experiment [12] is Mus musculus. The experiment can be described thus: Tail-flick latency was determined at a concentration of 0 mg/Kg administered intraventricularly. The essentials: (§7)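 Tail-flick latency (s) in mice after intraventricular injection (5 μL) of ethanol/emulphor/saline (1:1:18) vehicle, measured by previously reported methods. Mean ± SEM; ANOVA with Dunnett's t test, p < 0.05 two-tailed.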

For experiment [13], the system named is Mus musculus. The experiment can be described thus: Evaluated for reduction in spontaneous locomotor activity in mice, at a dose of 0 mg/Kg administered intraventricularly. Summed up:
as §6

Experiment [14] has as its system Mus musculus. The experiment can be described thus: Evaluated for hypothermic activity in mice at a dose of 0 mg/Kg administered intraventricularly. Summed up: as §5
Experiment [15] has as its system Mus musculus. Put plainly: Evaluated for reduction in spontaneous locomotor activity in mice at a dose of 100 mg/Kg administered intraventricularly. Summed up: as §6
Experiment [16] has as its system Mus musculus. The experiment can be described thus: Evaluated for catalepsy activity in mice and percentage immobility was determined at a concentration of 3 mg/Kg. The essentials:
as §2

In experiment [17] the test system is Mus musculus. The experiment can be described thus: Tail-flick latency was determined at a concentration of 6 mg/kg. Summed up:
as §1

Experiment [18] deals with Mus musculus. The experiment can be described thus: Evaluated for reduction in spontaneous locomotor activity in mice at a dose of 6 mg/Kg. The essentials: as §4
Experiment [19] deals with Mus musculus. The experiment can be described thus: Evaluated for hypothermic activity in mice at a dose of 5 mg/Kg. Summed up: as §3
Experiment [20] deals with Mus musculus. The experiment can be described thus: Tail-flick latency was determined at a concentration of 5 mg/Kg. Summed up: as §1
The subject of experiment [21] is Mus musculus. Put plainly: Evaluated for catalepsy activity in mice and percentage immobility was determined at a concentration of 5 mg/kg. The essentials:
as §2

The subject of experiment [22] is Mus musculus. The experiment can be described thus: Tail-flick latency was determined at a concentration of 3 mg/Kg. Summed up:
as §1

The subject of experiment [23] is Mus musculus. Put plainly: Evaluated for hypothermic activity in mice at a dose of 6 mg/kg. The essentials: as §3
The test system of experiment [24] is Mus musculus. Put plainly: Evaluated for reduction in spontaneous locomotor activity in mice at a dose of 5 mg/Kg. The essentials:
as §4

In experiment [25] the test system is Mus musculus. Put plainly: Evaluated for hypothermic activity in mice at a dose of 3 mg/Kg. The essentials:
as §3

Experiment [26] concerns Mus musculus. Put plainly: Evaluated for catalepsy activity in mice and percentage immobility was determined at a concentration of 5 mg/Kg. Summed up: as §2
Experiment [27] concerns Mus musculus. Put plainly: Tail-flick latency was determined at a concentration of 150 ug/Kg administered intraventricularly. The essentials: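 Mice, injected intraventricularly in 5 μL of ethanol/emulphor/saline (1:1:18) vehicle. Doses given as μg amounts. Antinociception read as tail-flick latency (s), alongside vehicle control. Values reported as mean ± SEM. ANOVA with Dunnett's t test versus control, significance at p < 0.05 (two-tailed).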

Experiment [28] concerns Mus musculus. The experiment can be described thus: Evaluated for reduction in spontaneous locomotor activity in mice at a dose of 50 mg/Kg. Summed up:
as §4

Experiment [29] concerns Mus musculus. Put plainly: Evaluated for catalepsy activity in mice and percentage immobility was determined at a concentration of 50 mg/Kg. The essentials:
as §2

Experiment [30] deals with Mus musculus. The experiment can be described thus: Tail-flick latency was determined at a concentration of 0 ug/Kg administered intraventricularly. Summed up: as §7
Experiment [31] deals with Mus musculus. The experiment can be described thus: Evaluated for hypothermic activity in mice at a dose of 0 ug/Kg administered intraventricularly. The essentials: as §5
For experiment [32], the system named is Mus musculus. The experiment can be described thus: Evaluated for reduction in spontaneous locomotor activity in mice, at a dose of 0 ug/Kg administered intraventricularly. The essentials: as §6
Experiment [33] deals with Mus musculus. Put plainly: Tail-flick latency was determined at a concentration of 50 mg/Kg. Summed up: as §1
The test system of experiment [34] is Mus musculus. The experiment can be described thus: Evaluated for reduction in spontaneous locomotor activity in mice at a dose of 150 ug/Kg administered intraventricularly. The essentials: as §6
Experiment [35] has as its system Mus musculus. Put plainly: Evaluated for hypothermic activity in mice at a dose of 50 mg/Kg. Summed up:
as §3

Experiment [36] concerns Mus musculus. The experiment can be described thus: Evaluated for hypothermic activity in mice at a dose of 150 ug/Kg administered intraventricularly. Summed up:
as §5

Experiment [37] deals with Mus musculus. Put plainly: Tail-flick latency was determined at a concentration of 10 mg/Kg. Summed up:
as §1

Experiment [38] concerns Mus musculus. The experiment can be described thus: Evaluated for hypothermic activity in mice at a dose of 10 mg/Kg. The essentials: as §3
The test system of experiment [39] is Mus musculus. Put plainly: Evaluated for reduction in spontaneous locomotor activity in mice at a dose of 10 mg/Kg. Summed up:
as §4

Each structure is given as a SMILES string.

On to `C=C(CNCC)[C@@H]1CCC(C)=CC1c1c(O)cc(CCCCC)cc1O` (stereo not given in full), for which the Tail flick latency was 1 s in [1] and 0.6 s in experiment [4]. Further, the values for the Immobility in experiment [2] and in [7] were 4% and 7%, respectively. Also, the Temperature in experiment [3] was less than -2.1 °C; in [8], -0.8 °C. The Spont activity in [5] is recorded as 53 Counts 10min-1; in experiment [6], less than 27 Counts 10min-1.

On to `C=C(CN(CCCl)CCCl)[C@@H]1CCC(C)=CC1c1c(O)cc(CCCCC)cc1O` (stereo not given in full), for which the Temperature is less than -3.8 °C in experiment [9], -1.8 °C in experiment [11] and -1.1 °C in [14]. Further, the Spont activity in experiment [10] is on record as 75 Counts 10min-1; in experiment [13] it was 90 Counts 10min-1; in experiment [15] it was 81 Counts 10min-1. Also, the Tail flick latency in experiment [12] is given as -0.2 s.

Regarding `CCCCCc1cc(O)c2c(c1)OC(C)(CN)[C@@H]1CC=C(C)CC21` (stereo not given in full), the Immobility in experiment [16] is 24%; in experiment [2], 13%; in experiment [21], 15%. For the same compound, the Tail flick latency in experiment [17] is listed as 1.1 s; in experiment [4], 0.6 s; in experiment [20], less than 1.9 s; in [22] it was 1.1 s. For the same compound, the Spont activity in experiment [18] is recorded as less than 25 Counts 10min-1; in experiment [5], 68 Counts 10min-1; in experiment [6], less than 43 Counts 10min-1; in [24], less than 42 Counts 10min-1. For the same compound, the Temperature was -0.7 °C in [19], -1.1 °C in [3], less than -3 °C in experiment [23] and -0.8 °C in experiment [8].

Turning to `CCCCCc1cc(O)c2c(c1)OC(C)(CNCC)[C@@H]1CC=C(C)CC21` (stereo not given in full), the Temperature is -1.5 °C in experiment [25], -0.7 °C in [19] and -0.9 °C in experiment [8]. Further, the Immobility came to 13% in experiment [2], 16% in experiment [26] and 20% in experiment [7]. Besides, the Tail flick latency in experiment [4] is 1 s; in experiment [20], 2.2 s; in [22] it was less than 2.8 s. Further, the Spont activity in experiment [5] stood at 52 Counts 10min-1; in experiment [6] it was 35 Counts 10min-1; in [24], 35 Counts 10min-1.

Take `CCCCCc1cc(O)c2c(c1)OC(C)(C)[C@@H]1CC=C(CN(CCCl)CCCl)CC21` (stereo not given in full): the Immobility in experiment [2] is reported as 4%; in experiment [29], less than 24%. Further, the Tail flick latency in experiment [27] is reported as 0 s; in experiment [30], 0.2 s; in [4], 0.7 s; in experiment [33] it was -0.6 s. Further, the Spont activity in experiment [28] is reported as less than 27 Counts 10min-1; in experiment [32], 87 Counts 10min-1; in experiment [5], 56 Counts 10min-1; in experiment [34], 70 Counts 10min-1. For the same compound, the Temperature in experiment [31] was -1.5 °C; in [8], -0.8 °C; in experiment [35], less than -3.8 °C; in experiment [36], -1.7 °C.

Regarding `CCCCCc1cc(OC(C)=O)c2c(c1)OC(C)(C)[C@@H]1CC=C(CN(CCCl)CCCl)CC21.Cl` (stereo not given in full), the values for the Immobility in experiment [2] and in experiment [29] were 4% and less than 31%, respectively. Also, the Spont activity stood at 26 Counts 10min-1 in [28] and 51 Counts 10min-1 in [5]. For the same compound, the Tail flick latency in [4] was determined as 0.5 s; in [33], 0.6 s. The Temperature was -1.8 °C in experiment [8] and less than -3.3 °C in experiment [35].

In the case of `CCCCCc1cc(O)c2c(c1)OC(C)(C)[C@@H]1CC=C(CNCC)CC21.Cl` (stereo not given in full), the Tail flick latency in experiment [4] is reported as 0.5 s; in experiment [37] it was less than 2.6 s. The results for the Spont activity in experiment [5] and in experiment [39] were 49 Counts 10min-1 and 54 Counts 10min-1, respectively. Besides, the Temperature in experiment [8] is -1.8 °C; in [38], less than -3.8 °C.
